An excerpt weighted towards active compounds, which were near 4.2% of everything screened.
OX1R antag-1: antagonists of human orexin 1 receptor (OX1R). AID 485270. OX1R-expressing cells, FRET antagonist read-out. inhibition, % at 6.6 µM. 330,000 tested, 1.8% active. O43613; in the data active means inhibition mostly above about 38%, no sharp cut-off; inactive means mostly below about 40%
Target sequence (O43613 whole entry, looked up): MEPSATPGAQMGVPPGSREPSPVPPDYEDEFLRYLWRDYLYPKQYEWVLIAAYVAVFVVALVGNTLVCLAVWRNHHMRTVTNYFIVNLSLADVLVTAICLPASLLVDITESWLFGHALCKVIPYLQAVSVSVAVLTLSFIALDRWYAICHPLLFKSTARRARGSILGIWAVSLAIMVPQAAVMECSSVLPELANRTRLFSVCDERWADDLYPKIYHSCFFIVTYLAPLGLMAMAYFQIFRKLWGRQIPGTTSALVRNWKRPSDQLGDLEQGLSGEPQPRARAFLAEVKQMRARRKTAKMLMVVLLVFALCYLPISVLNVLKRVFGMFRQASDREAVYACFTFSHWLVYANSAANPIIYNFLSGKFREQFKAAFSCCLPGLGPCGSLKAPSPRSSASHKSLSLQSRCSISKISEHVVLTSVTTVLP
TAAR1 antag: human TAAR1 antagonism. Q96RJ0. CHO RD-HGA16 TAAR1, Fluo-8 calcium fluorescence, antagonist. inhibition, % at 3 µM. 360,000 tested, 1.5% active. AID 624466;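 active means inhibition above a per-plate cutoff, the mean inhibition of test compounds on that plate plus 3 SD, cut at about 49% in these data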
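Assay system: RD-HGA16 CHO cells with stable hTAAR1 and Gα16 / Reagent: EC80 β-phenethylamine stimulus / Doses: 3 µM, single point / Timing: dye loading 75 min at 37 °C, then 30 min room temperature / Measured by: Fluo-8 intracellular calcium dye fluorescence, real-time kinetic reads / Controls: vehicle wells and EC80 agonist wells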
TAAR1 agonist: human TAAR1 agonism; Q96RJ0; CHO RD-HGA16 TAAR1, Fluo-8 calcium fluorescence; vehicle wells 0%, saturating PEA agonist 100%; activation, % at 3 µM; 360,000 tested, 0.99% active;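 active means activation above the mean activation of all test compounds in the run plus 3 SD, cut at about 38% in these data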
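Test system: RD-HGA16 (CHO) cells co-expressing Gα16 and hTAAR1; dosing: one-point dosing at 3 µM (nominal); timing: 17-24 h seeding, 75 min 37 °C dye, 30 min RT; signal: kinetic Fluo-8 calcium fluorescence; read-out basis: % activation relative to PEA EC100 response; controls: DMSO and PEA EC100; replicates: n 1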
GalR3 antagonist: antagonists of human GalR3. inhibition, % at 3 µM. O60755. AID 651719. 360,000 tested, 0.44% active. HEK293 GalR3-CNG cAMP membrane potential fluorescence; galR3 body fused to GalR1 C-terminus;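 active means inhibition above the screen-wide average plus 3 SD, cut at about 13% in these data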;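 further: forskolin and galanin both at EC90 stimulate the cells; cAMP rise reported by CNG channel membrane potential dye signal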
CHO parental Ca: counter-screen: ATP calcium response change in parental CHO cells; parental CHO-K1, ATP-induced calcium, Fluo-8 fluorescence; inhibition, % at 5.6 µM; 330,000 tested, 0.63% active;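 active means inhibition above that plate's mean sample inhibition plus 3 SD, cut at about 26% in these data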
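test system = CHO parental line | reagent = ATP stimulus | measured by = intracellular calcium via Fluo-8 no-wash fluorescent dye | control set = ATP and no-ATP DMSO wells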
OX1R antag-2: antagonists of human orexin 1 receptor | CHO/OX1R cells, Fluo-8 calcium fluorescence, orexin A | AID 434989 | inhibition, % at 5 µM | O43613 | 330,000 tested, 0.43% active;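 active means inhibition above its plate's threshold, mean inhibition of all tested compounds on the plate plus 3 SD, cut at about 37% in these data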
nonsel antag count: nonselective antagonism, TAAR1 counter-screen | shares compounds with TAAR1 antag | counterscreen cell line, calcium fluorescence, antagonist mode | inhibition, % at 3 µM | 2,400 tested, 77% active | AID 651780; in the data active means inhibition above about 22%;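 further: CHO-Ga16 host cells stimulated with ATP at an EC80 level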
TAAR1 antag conf: human TAAR1 antagonism, confirmed. TAAR1-expressing cells, fluorescence antagonist read-out. shares compounds with TAAR1 antag. inhibition, % at 3 µM. 2,400 tested, 40% active; in the data active means inhibition above about 49%;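 further: CHO-Ga16 host cells challenged with agonist PEA near its EC80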
Ga16 ag counter: nonselective Ga16 agonist in TAAR1 antagonist counter-screen; shares compounds with TAAR1 antag; Ga16-expressing cells, calcium fluorescence, agonist counterscreen; 2,400 tested, 18% active; activation, % at 3 µM; in the data active means activation above about 12%
TAAR1 ag count: TAAR1 agonism, antagonist counter-screen; activation, % at 3 µM; 2,400 tested, 2% active; AID 651955; shares compounds with TAAR1 antag; hTAAR1 cell line, fluorescence activation, agonist mode; in the data active means activation above about 37%;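 further: CHO cells stably expressing TAAR1 with calcium dye readout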
Large screens that a line does not name were inactive (follow-up assays come after a bar, where shown).

O=S(=O)(c1ccc(NC(=S)NN=Cc2ccccc2O)cc1)N1CCCCC1	TAAR1 antag 90 (no result: OX1R antag-1, CHO parental Ca, OX1R antag-2) | nonsel antag count 40 | TAAR1 antag conf 89 | Ga16 ag counter inactive | TAAR1 ag count inactive
c1ccc(N2CCN(c3nc4ccccc4n4cnnc34)CC2)cc1	none
O=C(N/N=C/c1c[nH]c2ccc(Br)cc12)c1ccn(Cc2ccc(Cl)cc2)n1	TAAR1 antag 62 | nonsel antag count 24 | TAAR1 antag conf inactive | Ga16 ag counter inactive | TAAR1 ag count inactive
COc1cc(C2CC(=O)c3c([nH]c(C(=O)OCCOC(C)C)c3C)C2)cc(OC)c1OC (stereo not drawn)	TAAR1 antag 64, CHO parental Ca 31 | nonsel antag count 35 | TAAR1 antag conf inactive | Ga16 ag counter 12 | TAAR1 ag count inactive
COc1cccc(/C=C/C(=O)c2ccc(NS(=O)(=O)c3ccc(C)cc3)cc2)c1	none
Cc1nc(-c2cccc(NC(=O)c3ccc(Cl)c(S(=O)(=O)N4CCCC4)c3)c2)cs1	TAAR1 antag 62.1 (no result: OX1R antag-1, CHO parental Ca, OX1R antag-2) | nonsel antag count 25.8 | TAAR1 antag conf inactive | Ga16 ag counter inactive | TAAR1 ag count inactive
CC1CCCC(C)N1c1ccc(S(=O)(=O)N2CCOCC2)cc1Cl (stereo not drawn)	none
COc1cccc(OC)c1C(=O)Nc1cc(C)nn1-c1nc2ccccc2[nH]1	TAAR1 antag 69 | nonsel antag count 28 | TAAR1 antag conf 49 | Ga16 ag counter inactive | TAAR1 ag count inactive
COC(=O)C1=C(C)N(Cc2cccc(C(F)(F)F)c2)C(=NCc2ccc3c(c2)OCO3)NC1c1ccc(Cl)cc1 (stereo not drawn)	TAAR1 antag 56 (no result: OX1R antag-1, CHO parental Ca, OX1R antag-2) | nonsel antag count 37 | TAAR1 antag conf inactive | Ga16 ag counter 19 | TAAR1 ag count 52
COc1cccc(C(=O)N2CCN(C(=O)Cc3ccccc3)CC2)c1	none
FC(F)(F)c1ccc(NC2=NCCC2)cc1	none
C=CCN(c1ccccc1OC)S(=O)(=O)c1cccc(C(=O)OC2CCOC2=O)c1 (stereo not drawn)	none
COc1cccc(OCc2cc(C(=O)N(Cc3ccccc3)CC3CC3)no2)c1	TAAR1 antag 54.5 | nonsel antag count 28.1 | TAAR1 antag conf inactive | Ga16 ag counter inactive | TAAR1 ag count inactive
CCOC(=O)Cc1csc(NC(=O)Cc2ccccc2)n1	none
COc1cccc(NC(=O)CN(C)C(=O)c2cc(-c3cccc(Br)c3)nc3ccccc23)c1	TAAR1 antag 79 | nonsel antag count 39 | TAAR1 antag conf inactive | Ga16 ag counter inactive | TAAR1 ag count inactive
CCCCCCn1cc(CN2CC(N3CCN(Cc4ccccc4F)CC3)CS2(=O)=O)nn1 (stereo not drawn)	none (no result: OX1R antag-1, CHO parental Ca, OX1R antag-2)
CCC(=O)Nc1cccc(Br)c1	none
CC(C)(C)c1nnc(N/N=C/c2ccccc2)n(N)c1=O	TAAR1 antag 59 | nonsel antag count 30 | TAAR1 antag conf 52 | Ga16 ag counter inactive | TAAR1 ag count inactive
CC1(C)N=C(SCC(=O)Nc2ccccc2)C(c2ccc(Cl)cc2)=N1	TAAR1 antag 53.7 | nonsel antag count inactive | TAAR1 antag conf inactive | Ga16 ag counter inactive | TAAR1 ag count inactive
COc1ccc2[nH]c(=O)c(CN(CC3CCCO3)C(=O)Nc3ccccc3OC)cc2c1 (stereo not drawn)	TAAR1 antag 63 (no result: OX1R antag-1, CHO parental Ca, OX1R antag-2) | nonsel antag count 29 | TAAR1 antag conf inactive | Ga16 ag counter inactive | TAAR1 ag count inactive

Screening data from PubChem.
